Test results published in ChEMBL document CHEMBL1124406 (J Med Chem, 1989).

Tests used:
L1210 [1] = assay: Compound was measured for growth inhibition of L1210 cells in the presence of thymidine; format: functional, cell-based; conditions: Mus musculus
How it was run: (§1)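 Reversal test of an antifolate effect on L1210 cell growth in culture. The drug is given alongside one of three supplements: thymidine alone at 10 μM, hypoxanthine alone at 100 μM, or thymidine 10 μM plus hypoxanthine 100 μM together.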

Mus musculus [2] = species: Mus musculus; assay: Kinetic constant of compound was derived from purified Folyl-polyglutamate synthase from mouse liver
How it was run: (§2)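 FPGS was partially purified from mouse liver, and the compounds were run as substrates. Km, Vmax and Vmax/Km came from the kinetic data. Vmax and Vmax/Km are expressed relative to aminopterin run in the same experiment. Each compound was tested in 2–3 experiments on different days.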

L1210 [3] = assay: Compound was measured for growth inhibition of L1210 cells in standard medium; format: functional, cell-based; conditions: Mus musculus
Mus musculus [4] = species: Mus musculus; assay: Vmax of compound was derived from purified Folyl-polyglutamate synthase from mouse liver; how it was run: as §2
L1210 [5] = assay: Inhibition of cell growth against L1210 murine leukemia cells; format: functional, cell-based; conditions: Mus musculus
L1210 [6] = assay: Compound was measured for growth inhibition of L1210 cells in the presence of hypoxanthine; format: functional, cell-based; conditions: Mus musculus; how it was run: as §1
[7] = Inhibition of cell growth against WI-L2 cells; format: functional, cell-based; conditions: Homo sapiens, WIL2
Mus musculus [8] = species: Mus musculus; assay: Ratio of Vmax and Km relative to AMT; how it was run: as §2
L1210 [9] = assay: Compound was measured for growth inhibition of L1210 cells in the presence of thymidine plus hypoxanthine; format: functional, cell-based; conditions: Mus musculus; how it was run: as §1
Dihydrofolate reductase = biological target: T1, Dihydrofolate reductase (Homo sapiens, UniProt P00374); assay: Compound was tested for its inhibitory activity against dihydrofolate reductase (DHFR), isolated from MTX-resistant WI-L2 cells; format: cell-based
T1 sequence (P00374 whole entry): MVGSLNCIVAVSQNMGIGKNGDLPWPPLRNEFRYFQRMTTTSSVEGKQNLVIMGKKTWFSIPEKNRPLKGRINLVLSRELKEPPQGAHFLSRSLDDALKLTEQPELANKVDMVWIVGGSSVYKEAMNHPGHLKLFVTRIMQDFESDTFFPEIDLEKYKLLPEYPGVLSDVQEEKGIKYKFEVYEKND

Row | SMILES | IC50 (L1210 [1]) [nM] | Km (Mus musculus [2]) [µM] | IC50 (L1210 [3]) [nM] | Vmax (Mus musculus [4]) | IC50 (L1210 [5]) [nM] | IC50 (L1210 [6]) [nM] | IC50 [7] [nM] | Ratio (Mus musculus [8]) | IC50 (L1210 [9]) [nM] | IC50 (Dihydrofolate reductase) [nM]
1 | Nc1ncnc2ncc(CNc3ccc(C(=O)NC(CCC(=O)O)C(=O)O)cc3)nc12 (centres undefined) | 160 | 26.4 | 82 | 0.87 | 82 | 260 | 81 | 0.74 | > 100000 | 
2 | CN(Cc1cnc2nc(N)nc(N)c2n1)c1ccc(C(=O)N[C@@H](CCC(=O)O)C(=O)O)cc1 [METHOTREXATE] |  |  |  |  | 9 |  | 13 |  |  | 
3 | Cc1nc(N)c2nc(CNc3ccc(C(=O)NC(CCC(=O)O)C(=O)O)cc3)cnc2n1 (centres undefined) | 130 | 31.7 | 42 | 0.77 | 42 | 160 | 28 | 0.6 | > 100000 | > 50000
4 | Nc1nc(N)c2nc(CNc3ccc(C(=O)N[C@@H](CCC(=O)O)C(=O)O)cc3)cnc2n1 |  | 22.8 |  | 1 |  |  |  | 1 |  | 
